Data from ChEMBL document CHEMBL1143854 (Antimicrob Agents Chemother, 2007).
pIC50: −log10 of the molar value. Active and inactive are the calls of the source. No cut-off for these calls is given here.

Key:
Assay type in all cases: functional, organism-based
Plasmodium falciparum [1] = experiment: Reduction of [3H]chloroquine uptake in chloroquine-sensitive Plasmodium falciparum 3D7 infected erythrocytes after 90 min
Procedure, shortened: (§1)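 Trophozoite-stage parasitized erythrocytes (5% parasitemia, 1.5% hematocrit) added to microtubes holding unlabeled antimalarial plus radiolabeled drug ([3H]DHA 1.4 Ci/mmol or [3H]CQ 50.4 Ci/mmol); 37°C, 90 min. Cells spun through silicon oil, radioactivity by liquid scintillation. Uptake as percent of control parasitized erythrocytes after subtracting uninfected-erythrocyte uptake; at least two experiments, each in triplicate.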

Plasmodium falciparum [2] = experiment: Reduction of [3H]chloroquine uptake in chloroquine-resistant Plasmodium falciparum RSA11 infected erythrocytes after 90 min
Procedure, shortened: (§2)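 [3H]chloroquine (50.4 Ci/mmol) uptake into trophozoite-infected erythrocytes (5% parasitemia, 1.5% hematocrit), with unlabeled antimalarial added at the start, 90 min at 37°C. Cells spun through silicone oil, radioactivity counted by liquid scintillation. Uptake given as percent of untreated infected-cell control after subtracting uptake in uninfected erythrocytes. At least two experiments, each in triplicate.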

Plasmodium falciparum [3] = experiment: Reduction of [3H]dihydroartemisinin uptake in chloroquine-sensitive Plasmodium falciparum FC27 infected erythrocytes after 90 min; procedure, shortened: as §1
Plasmodium falciparum [4] = experiment: Reduction of [3H]dihydroartemisinin uptake in chloroquine-resistant Plasmodium falciparum K1 infected erythrocytes after 90 min
Procedure, shortened: as §2, with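 “[3H]dihydroartemisinin (1.4” for “[3H]chloroquine (50.4”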

Plasmodium falciparum [5] = experiment: Reduction of [3H]dihydroartemisinin uptake in chloroquine-sensitive Plasmodium falciparum 3D7 infected erythrocytes after 90 min; procedure, shortened: as §1
Plasmodium falciparum [6] = experiment: Reduction of [3H]dihydroartemisinin uptake in chloroquine-resistant Plasmodium falciparum RSA11 infected erythrocytes after 90 min
Procedure, shortened: as §2, with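 “[3H]dihydroartemisinin (1.4” for “[3H]chloroquine (50.4”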

Plasmodium falciparum [7] = experiment: Reduction of [3H]chloroquine uptake in chloroquine-sensitive Plasmodium falciparum FC27 infected erythrocytes after 90 min; procedure, shortened: as §1
Plasmodium falciparum [8] = experiment: Antimalarial activity against chloroquine-sensitive Plasmodium falciparum FC27
Plasmodium falciparum [9] = experiment: Antimalarial activity against chloroquine-sensitive Plasmodium falciparum T996
Plasmodium falciparum [10] = experiment: Antimalarial activity against chloroquine-sensitive Plasmodium falciparum 3D7
Plasmodium falciparum [11] = experiment: Antimalarial activity against chloroquine-sensitive Plasmodium falciparum 106/1
Plasmodium falciparum [12] = experiment: Antimalarial activity against chloroquine-resistant Plasmodium falciparum 34-1/E
Plasmodium falciparum [13] = experiment: Antimalarial activity against chloroquine-resistant Plasmodium falciparum K1
Plasmodium falciparum [14] = experiment: Antimalarial activity against chloroquine-resistant Plasmodium falciparum RSA11
Plasmodium falciparum [15] = experiment: Antimalarial activity against chloroquine-resistant Plasmodium falciparum 7G8-mdr7G8

| SMILES | Activity (Plasmodium falciparum [1]) | Activity (Plasmodium falciparum [2]) | Activity (Plasmodium falciparum [2]; K1) | Activity (Plasmodium falciparum [3]) | Activity (Plasmodium falciparum [4]) | Activity (Plasmodium falciparum [5]) | Activity (Plasmodium falciparum [6]) | Activity (Plasmodium falciparum [7]) | pIC50 (Plasmodium falciparum [8]) | pIC50 (Plasmodium falciparum [9]) | pIC50 (Plasmodium falciparum [10]) | pIC50 (Plasmodium falciparum [11]) | pIC50 (Plasmodium falciparum [12]) | pIC50 (Plasmodium falciparum [13]) | pIC50 (Plasmodium falciparum [14]) | pIC50 (Plasmodium falciparum [15]) |
| --- | --- | --- | --- | --- | --- | --- | --- | --- | --- | --- | --- | --- | --- | --- | --- | --- |
| CO[C@H]1O[C@@H]2O[C@@]3(C)CC[C@H]4[C@H](C)CC[C@@H]([C@H]1C)[C@@]24OO3 | Active | Active | Active | Active | Active | Active | Active | Active | – | – | – | – | – | – | – | – |
| Clc1ccc2c(N3CCN(CCCN4CCN(c5ccnc6cc(Cl)ccc56)CC4)CC3)ccnc2c1 [PIPERAQUINE] | Active | Active | Active | Active | Active | Active | Active | Active | 7.53 | 7.70 | 7.43 | 7.65 | 7.79 | – | – | – |
| OC(c1cc(C(F)(F)F)nc2c(C(F)(F)F)cccc12)C1CCCCN1 (configuration not stated) | Active | Active | Active | Active | Active | Active | Active | Active | – | – | – | – | – | – | – | – |
| C[C@H]1[C@@H](O)O[C@@H]2O[C@@]3(C)CC[C@H]4[C@H](C)CC[C@@H]1[C@@]24OO3 | Active | Active | Active | Active | Active | Active | Active | Active | – | – | – | – | – | – | – | – |
| CCN(CC)CCCC(C)Nc1ccnc2cc(Cl)ccc12 (configuration not stated) | Active | Active | Active | Active | Active | Active | Active | Active | – | – | – | – | – | – | – | – |
| CCN(CC)Cc1cc(Nc2ccnc3cc(Cl)ccc23)ccc1O | – | – | – | Active | Active | Active | Active | – | 8.18 | 7.83 | 7.74 | 7.76 | 7.76 | 7.65 | 7.57 | 7.49 |
